Laboratory results taken from ChEMBL document CHEMBL1153233, “Novel substituted (Z)-5-((N-benzyl-1H-indol-3-yl)methylene)imidazolidine-2,4-diones and 5-((N-benzyl-1H-indol-3-yl)methylene)pyrimidine-2,4,6(1H,3H,5H)-triones as potent radio-sensitizing agents” (2010).

tested on: HT-29; assay: Radiosensitization activity against human HT-29 cells assessed as survival relative to control; format: functional
Procedure, shortened: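 HT-29 colorectal adenocarcinoma cells exposed to analog at 25 µM (or DMSO vehicle) for 2 h at 37 °C, then irradiated with 4 Gy. Analog washed off, cells kept 14 days in fresh medium, colonies stained with crystal violet and counted. Surviving fraction taken as colonies over cells treated. Relative survival is survival with radiation plus analog divided by survival with radiation alone, with vehicle set at 1.0.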

SMILES | Ratio
O=C1NC(=O)/C(=C/c2cn(Cc3ccccc3)c3ccc(Cl)cc23)N1 | 1.38
COc1ccc(Cn2cc(/C=C3\NC(=O)NC3=O)c3cc(Br)ccc32)cc1 | 1.29
COc1ccc2c(c1)c(/C=C1\NC(=O)NC1=O)cn2Cc1ccccc1 | 1.38
O=C1NC(=O)C(=Cc2cn(Cc3ccccc3)c3ccccc23)C(=O)N1 | 1.35
COC(=O)c1ccc(Cn2cc(C=C3C(=O)NC(=O)NC3=O)c3ccccc32)cc1 | 0.64
O=C1NC(=O)/C(=C/c2cn(Cc3ccc(F)cc3)c3ccccc23)N1 | 0.91
O=C1NC(=O)C(=Cc2cn(Cc3ccccc3Br)c3ccccc23)C(=O)N1 | 1.14
O=C1NC(=O)C(=Cc2cn(Cc3ccc(Cl)cc3)c3ccccc23)C(=O)N1 | 0.91
O=C1NC(=O)C(=Cc2cn(Cc3ccccc3)c3ccc(Cl)cc23)C(=O)N1 | 1.38
O=C1NC(=O)C(=Cc2cn(Cc3ccc([N+](=O)[O-])cc3)c3ccccc23)C(=O)N1 | 0.44
COc1ccc2c(c1)c(C=C1C(=O)NC(=O)NC1=O)cn2Cc1ccccc1 | 1.73
O=C1NC(=O)/C(=C/c2cn(Cc3ccc([N+](=O)[O-])cc3)c3ccccc23)N1 | 1.14
O=C1NC(=O)/C(=C/c2cn(Cc3ccc(Cl)cc3)c3ccccc23)N1 | 1.44
COC(=O)c1ccc(Cn2cc(/C=C3\NC(=O)NC3=O)c3ccccc32)cc1 | 1
N#Cc1ccc(Cn2cc(/C=C3\NC(=O)NC3=O)c3ccccc32)cc1 | 1.53
O=C1NC(=O)/C(=C/c2cn(Cc3ccccc3)c3ccccc23)N1 | 1.3
Cc1ccc2c(c1)c(/C=C1\NC(=O)NC1=O)cn2Cc1ccccc1 | 1.18
O=C1NC(=O)/C(=C/c2cn(Cc3ccccc3)c3ccc(Br)cc23)N1 | 1.06
COc1ccc(Cn2cc(C=C3C(=O)NC(=O)NC3=O)c3ccccc32)cc1 | 1.18
O=C1NC(=O)/C(=C/c2cn(Cc3ccccc3Br)c3ccccc23)N1 | 1.18
N#Cc1ccc(Cn2cc(C=C3C(=O)NC(=O)NC3=O)c3ccccc32)cc1 | 0.23
Cc1ccc(Cn2cc(/C=C3\NC(=O)NC3=O)c3ccccc32)cc1 | 1.06
